Laboratory results: publication PMC9933479 (ACS Omega, 2023)

Assays:
Test in all cases: MTT assay, cytotoxicity/growth inhibition
A549 (lung carcinoma) = assay type: cell-based, human; conditions: for Cytotoxic Activity (% Growth Inhibition): A549, 20 μM concentration, MTT, 48 h, 20 µM; for IC50 / inhibition at 20 µM: Homo sapiens; for IC50: A549; for inhibition at 20 µM: A549, 48 h, read-out: Cytotoxic Activity (% Growth Inhibition), A549, 20 μM concentration, MTT, 48 h
Outline: (§1)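 Cells were grown in RPMI (A549, HCT-116, PC-3) or DMEM (MCF-7) with 10% FBS at 37 °C and 5% CO2. Seeding per well was […] and PC-3 8 × 10^4 cells. […] MTT 250 μg/mL, 4 h; DMSO; A570; triplicate; mean ± SE.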

[1] = tested on: PC-3 (prostate carcinoma); assay type: cell-based; conditions: Homo sapiens; for inhibition at 20 µM: 48 h, read-out: Cytotoxic Activity (% Growth Inhibition)
Outline: as §1

MCF-7 (breast carcinoma) = assay type: cell-based; conditions: Homo sapiens; for IC50: MCF7; for inhibition at 20 µM: MCF7, 48 h, read-out: Cytotoxic Activity (% Growth Inhibition)
Outline: as §1

[2] = tested on: HCT-116 (colon carcinoma); assay type: cell-based; conditions: Homo sapiens; for IC50: HCT-116; for inhibition at 20 µM: HCT-116, 48 h, read-out: Cytotoxic Activity (% Growth Inhibition)
Outline: as §1

| SMILES | Cytotoxic Activity (% Growth Inhibition) (A549 (lung carcinoma)) | IC50 (A549 (lung carcinoma)) | inhibition at 20 µM (A549 (lung carcinoma)) | IC50 [1] | inhibition at 20 µM [1] | IC50 (MCF-7 (breast carcinoma)) | inhibition at 20 µM (MCF-7 (breast carcinoma)) | IC50 [2] | inhibition at 20 µM [2] |
| --- | --- | --- | --- | --- | --- | --- | --- | --- | --- |
| C=C1CC[C@@H]2[C@](C)(CO)[C@H](O)CC[C@@]2(C)[C@@H]1C/C=C1/C(=O)OC[C@H]1O [Compound 1, Andrographolide, reference compound] | 21.64 ± 0.22% | > 20 µM | 21% | > 20 µM | 0% | > 20 µM | 42.93 ± 0.05% | > 20 µM | 4.86 ± 0.25% |
| C[C@@]12COC(c3ccccc3)O[C@@H]1CC[C@]1(C)C2CC=C(COC(=O)c2ccccc2)[C@H]1/C=C/C1=CCOC1=O (stereo partly drawn) [Compound 8a, ((4aR,6aR,7S,10bR)-6a,10b-Dimethyl-7-((E)-2-(2-oxo-2,5-dihydrofuran-3-yl)vinyl)-3-phenyl-4a,5,6,6a,7,10,10a,10b-octahydro-1H-naphtho[2,1-d][1,3]dioxin-8-yl)methyl Benzoate] | 72.82 ± 0.05% | 10.6 µM | 72% | > 20 µM | 0% | > 20 µM | 9.68 ± 0.14% | > 20 µM | 21.12 ± 0.19% |
| COc1cccc(C(=O)OCC2=CCC3[C@]4(C)COC(c5ccccc5)O[C@@H]4CC[C@@]3(C)[C@@H]2/C=C/C2=CCOC2=O)c1 (stereo partly drawn) [Compound 8b, ((4aR,6aR,7S,10bR)-6a,10b-Dimethyl-7-((E)-2-(2-oxo-2,5-dihydrofuran-3-yl)vinyl)-3-phenyl-4a,5,6,6a,7,10,10a,10b-octahydro-1H-naphtho[2,1-d][1,3]dioxin-8-yl)methyl 3-Methoxybenzoate] | 48.88 ± 0.17% |  | < 52% |  | 0% |  | 6.04 ± 0.12% |  | 11.72 ± 0.11% |
| C[C@@]12COC(c3ccccc3)O[C@@H]1CC[C@]1(C)C2CC=C(COC(=O)c2cccc(F)c2)[C@H]1/C=C/C1=CCOC1=O (stereo partly drawn) [Compound 8c, ((4aR,6aR,7S,10bR)-6a,10b-Dimethyl-7-((E)-2-(2-oxo-2,5-dihydrofuran-3-yl)vinyl)-3-phenyl-4a,5,6,6a,7,10,10a,10b-octahydro-1H-naphtho[2,1-d][1,3]dioxin-8-yl)methyl 3-Fluorobenzoate] |  |  | 41.7 ± 0.45% |  | 0% |  | 2.06 ± 0.04% |  | 19.3 ± 0.37% |
| C[C@@]12COC(c3ccccc3)O[C@@H]1CC[C@]1(C)C2CC=C(COC(=O)c2cccc(Cl)c2)[C@H]1/C=C/C1=CCOC1=O (stereo partly drawn) [Compound 8d, ((4aR,6aR,7S,10bR)-6a,10b-Dimethyl-7-((E)-2-(2-oxo-2,5-dihydrofuran-3-yl)vinyl)-3-phenyl-4a,5,6,6a,7,10,10a,10b-octahydro-1H-naphtho[2,1-d][1,3]dioxin-8-yl)methyl 3-Chlorobenzoate] |  |  | 30.11 ± 0.11% |  | 0% |  | 2.4 ± 0.084% |  | 0% |
| C[C@@]12COC(c3ccccc3)O[C@@H]1CC[C@]1(C)C2CC=C(COC(=O)c2cccc(Br)c2)[C@H]1/C=C/C1=CCOC1=O (stereo partly drawn) [Compound 8e, ((4aR,6aR,7S,10bR)-6a,10b-Dimethyl-7-((E)-2-(2-oxo-2,5-dihydrofuran-3-yl)vinyl)-3-phenyl-4a,5,6,6a,7,10,10a,10b-octahydro-1H-naphtho[2,1-d][1,3]dioxin-8-yl)methyl 3-Bromobenzoate] |  |  | 31.59 ± 0.23% |  | 0% |  | 0% |  | 0% |
| C[C@@]12COC(c3ccccc3)O[C@@H]1CC[C@]1(C)C2CC=C(COC(=O)c2cccc(I)c2)[C@H]1/C=C/C1=CCOC1=O (stereo partly drawn) [Compound 8f, ((4aR,6aR,7S,10bR)-6a,10b-Dimethyl-7-((E)-2-(2-oxo-2,5-dihydrofuran-3-yl)vinyl)-3-phenyl-4a,5,6,6a,7,10,10a,10b-octahydro-1H-naphtho[2,1-d][1,3]dioxin-8-yl)methyl 3-Iodobenzoate] |  |  | 30.98 ± 0.25% |  | 0% |  | 0% |  | 33.25 ± 0.11% |
| C[C@@]12COC(c3ccccc3)O[C@@H]1CC[C@]1(C)C2CC=C(COC(=O)c2ccoc2)[C@H]1/C=C/C1=CCOC1=O (stereo partly drawn) [Compound 8g, ((4aR,6aR,7S,10bR)-6a,10b-Dimethyl-7-((E)-2-(2-oxo-2,5-dihydrofuran-3-yl)vinyl)-3-phenyl-4a,5,6,6a,7,10,10a,10b-octahydro-1H-naphtho[2,1-d][1,3]dioxin-8-yl)methyl Furan-3-carboxylate] |  |  | 40.95 ± 0.39% |  | 25 ± 0.58% |  | 0% |  | 0% |
| C[C@@]12COC(c3ccccc3)O[C@@H]1CC[C@]1(C)C2CC=C(COC(=O)c2cccc(C(F)(F)F)c2)[C@H]1/C=C/C1=CCOC1=O (stereo partly drawn) [Compound 8h, ((4aR,6aR,7S,10bR)-6a,10b-Dimethyl-7-((E)-2-(2-oxo-2,5-dihydrofuran-3-yl)vinyl)-3-phenyl-4a,5,6,6a,7,10,10a,10b-octahydro-1H-naphtho[2,1-d][1,3]dioxin-8-yl)methyl 3-(Trifluoromethyl)benzoate] | 69.48 ± 0.42% |  | 69% |  | 54 ± 0.62% |  | 0% |  | 4.8 ± 0.02% |
| Cc1cccc(C(=O)OCC2=CCC3[C@]4(C)COC(c5ccccc5)O[C@@H]4CC[C@@]3(C)[C@@H]2/C=C/C2=CCOC2=O)c1 (stereo partly drawn) [Compound 8i, ((4aR,6aR,7S,10bR)-6a,10b-Dimethyl-7-((E)-2-(2-oxo-2,5-dihydrofuran-3-yl)vinyl)-3-phenyl-4a,5,6,6a,7,10,10a,10b-octahydro-1H-naphtho[2,1-d][1,3]dioxin-8-yl)methyl 3-Methylbenzoate] | 67.66 ± 0.23% |  | 68% |  | 0% |  | 4.37 ± 0.01% |  | 4.35 ± 0.54% |
| COc1cc(OC)cc(C(=O)OCC2=CCC3[C@]4(C)COC(c5ccccc5)O[C@@H]4CC[C@@]3(C)[C@@H]2/C=C/C2=CCOC2=O)c1 (stereo partly drawn) [Compound 8j, ((4aR,6aR,7S,10bR)-6a,10b-Dimethyl-7-((E)-2-(2-oxo-2,5-dihydrofuran-3-yl)vinyl)-3-phenyl-4a,5,6,6a,7,10,10a,10b-octahydro-1H-naphtho[2,1-d][1,3]dioxin-8-yl)methyl 3,5-Dimethoxybenzoate] | 51 ± 0.48% |  | < 52% |  | 55.8 ± 0.49% |  | 48 ± 0.91% |  | 47.2 ± 0.75% |
| C[C@@]12COC(c3ccccc3)O[C@@H]1CC[C@]1(C)C2CC=C(COC(=O)c2ccc(Br)cc2F)[C@H]1/C=C/C1=CCOC1=O (stereo partly drawn) [Compound 8m, ((4aR,6aR,7S,10bR)-6a,10b-Dimethyl-7-((E)-2-(2-oxo-2,5-dihydrofuran-3-yl)vinyl)-3-phenyl-4a,5,6,6a,7,10,10a,10b-octahydro-1H-naphtho[2,1-d][1,3]dioxin-8-yl)methyl 4-Bromo-2-fluorobenzoate] |  |  |  |  | 0% |  | 44 ± 0.24% |  | 30.4 ± 0.9% |
| COc1cc(C(=O)OCC2=CCC3[C@](C)(CO)[C@H](O)CC[C@@]3(C)[C@@H]2/C=C/C2=CCOC2=O)cc(OC)c1OC (stereo partly drawn) [Compound 9k, ((1S,5R,6R,8aR)-6-Hydroxy-5-(hydroxymethyl)-5,8a-dimethyl-1-((E)-2-(2-oxo-2,5-dihydrofuran-3-yl)vinyl)-1,4,4a,5,6,7,8,8a-octahydronaphthalen-2-yl)methyl 3,4,5-Trimethoxybenzoate] |  |  | 29.4 ± 0.82% |  |  |  | 41 ± 0.87% |  | 19.8 ± 0.68% |
